# Results: article PMC2673089 (Journal of pharmaceutical sciences, 2008)
# Columns and labels:
# MDCK-MDR1 monolayers = assay: Bidirectional transport and verapamil inhibition across MDCK-MDR1 monolayers; type: in vitro ADME
# rat CYP2D1 = molecular target: T1, rat CYP2D1 (Rattus norvegicus, UniProt P10633); assay: Metabolism by recombinant rat CYP2D1 Supersomes; type: in vitro ADME
# T1 sequence (P10633 1-504): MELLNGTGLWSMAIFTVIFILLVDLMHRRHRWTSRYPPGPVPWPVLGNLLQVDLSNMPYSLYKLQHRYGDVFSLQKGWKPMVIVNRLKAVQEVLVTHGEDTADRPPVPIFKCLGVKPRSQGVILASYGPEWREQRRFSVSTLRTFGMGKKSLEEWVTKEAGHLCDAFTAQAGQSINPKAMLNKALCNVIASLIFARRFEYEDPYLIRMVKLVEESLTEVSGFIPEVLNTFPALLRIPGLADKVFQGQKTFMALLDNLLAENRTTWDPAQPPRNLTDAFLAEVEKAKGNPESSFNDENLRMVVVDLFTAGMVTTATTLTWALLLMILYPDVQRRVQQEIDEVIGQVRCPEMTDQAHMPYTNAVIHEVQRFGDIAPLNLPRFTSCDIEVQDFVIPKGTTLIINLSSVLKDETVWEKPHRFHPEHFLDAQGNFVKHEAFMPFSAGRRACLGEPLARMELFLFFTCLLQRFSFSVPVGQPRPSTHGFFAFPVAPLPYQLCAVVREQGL
# histamine H1 receptors = conditions: read-out: H1 Ki; mean ± SEM; cited from earlier work
# [1] = tested on: pooled human liver microsomes; assay: Metabolism in pooled human liver microsomes; type: in vitro ADME
# [2] = tested on: extracellular levels of DA in the nucleus accumbens (NAc); assay: Intracerebral microdialysis of NAc dopamine; type: in vivo, Sprague–Dawley rats; conditions: for maximal increase of DA: NAc dialysate; for time DA levels remained significantly elevated above basal: post hoc p < 0.05
# Outline: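 CMA/12 probe (2 mm) was perfused with aCSF at 1 μL/min. Dialysate was collected over 10-min periods to 360 min. DA by HPLC-ECD, as % of mean of four basal samples. Repeated-measures ANOVA, Dunnett vs time zero.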
# [3] = MDCK-MDR1, 0.1 mM, absence of verapamil, mean ± SD (n = 3)
smiles,measurement,setting,value
"CC(C)[C@@H](N)CN1C2CCC1CC(OC(c1ccc(F)cc1)c1ccc(F)cc1)C2 (stereo partly drawn) [GA2-50, N-((R)-2″-amino-3″-methyl-n-butyl)-3α-[(bis-4′-fluorophenyl)methoxy]tropane]",Permeability relative to JHW 025,MDCK-MDR1 monolayers; MDCK-MDR1,around 6.8 fold
same,Efflux Ratio,"MDCK-MDR1 monolayers; MDCK-MDR1, 0.1 mM, Papp(B-A)/Papp(A-B)",3.4
same,Papp A-B,MDCK-MDR1 monolayers; [3],34.01 ± 2.78 × 10^−6 cm/s
same,Papp B-A,MDCK-MDR1 monolayers; [3],116.97 ± 5.23 × 10^−6 cm/s
same,Enhancement ratio of A-B transport by verapamil,"MDCK-MDR1 monolayers; MDCK-MDR1, verapamil 200 μM",2.3
same,P-gp substrate status,"MDCK-MDR1 monolayers; polarized transport across MDCK-MDR1 and Caco-2, verapamil-sensitive",substrate for the efflux transporter P-gp
same,Intrinsic Clearance,"rat CYP2D1; Rat CYP 2D1 50 pmol/mL, 4 μM",0.11 ± 0.02 (c) microliters per minute per picomole of P450
same,Substrate disappearance after 60 min incubation vs control,"rat CYP2D1; rat CYP2D1, 10 μM, 50 pmol/mL P450, p < 0.05",statistically significant disappearance
same,Ki,histamine H1 receptors,218 ± 15.5 nM
same,Intrinsic Clearance,"[1]; Pooled HLM 0.8 mg/mL, 4 μM, mean ± SD n = 3",3.17 ± 1.18 microliters per minute per milligram of protein
same,"Intrinsic clearance, fold lower than 4′,4″-diCl BZT","[1]; pooled human liver microsomes, comparator values ref 26",4.0 fold
same,maximal DA elevation relative to basal,[2]; 5 mg/kg i.v.,1.6 fold
same,time of maximal DA increase postdose,[2]; 5 mg/kg i.v.,20 min
same,maximal increase of DA,[2]; 5 mg/kg i.v.,159 % of the basal values
same,time DA levels remained significantly elevated above basal,[2]; 5 mg/kg i.v.,up to 1 h
same,maximal DA elevation relative to basal,[2]; 10 mg/kg i.v.,2.7 fold
same,time of maximal DA increase postdose,[2]; 10 mg/kg i.v.,30 min
same,maximal increase of DA,[2]; 10 mg/kg i.v.,274 % of the basal values
same,time DA levels remained significantly elevated above basal,"[2]; 10 mg/kg i.v., whole 6 h experiment",≥ 6 h
same,effect on cocaine-induced DA elevation,"[2]; GA2-50 + cocaine, 5 mg/kg of each i.v., simultaneous administration",did not have significant effect on the DA elevation induced by cocaine
